Results on 2 molecules are retold here after ChEMBL document CHEMBL4354797, “Novel Pyrazolo[4,3- d]pyrimidine as Potent and Orally Active Inducible Nitric Oxide Synthase (iNOS) Dimerization Inhibitor with Efficacy in Rheumatoid Arthritis Mouse Model” (J Med Chem, 2019).

Active and inactive are the calls of the source. The calls are words filed in the database; no cut-off is given here.

Data set [1] deals with Rattus norvegicus. Description: Antiarthritic activity in Sprague-Dawley rat model of arthritis assessed as effect on CFA-induced synovial hyperplasia at 50 mg/kg, ig administered daily for 28 days starting from 14 days post-immunization and measured every 3 days by H and E staining based histopathological analysis. Format: functional, organism-based. The method, boiled down: (§1)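 Knee joints of adjuvant-arthritic rats were taken after intragastric dosing once daily, days 14–28 post-immunization (test agent 40 or 80 mg/kg; aspirin 50 mg/kg). Sections stained with H&E were scored by microscopy for synovial hyperplasia, inflammatory cell infiltration and bone/cartilage destruction, against normal and untreated arthritic rats.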

For data set [2], the system named is Rattus norvegicus. Description: Antiarthritic activity in Sprague-Dawley rat model of arthritis assessed as inhibition of CFA-induced inflammatory cell infiltration at 50 mg/kg, ig administered daily for 28 days starting from 14 days post-immunization and measured every 3 days by H and E staining based histopathological analysis. Format: functional, organism-based. The procedure, abridged: as §1

The subject of data set [3] is Rattus norvegicus. Description: Antiarthritic activity in Sprague-Dawley rat model of arthritis assessed as inhibition of CFA-induced cartilage destruction at 50 mg/kg, ig administered daily for 28 days starting from 14 days post-immunization and measured every 3 days by H and E staining based histopathological analysis. It counts as functional, organism-based. The method, boiled down:
as §1

In data set [4] the test system is Rattus norvegicus. Description: Antiinflammatory activity in CFA-induced Sprague-Dawley rat model of arthritis assessed as reduction in NO level in serum at 50 mg/kg, ig administered daily for 28 days starting from 14 days post-immunization. Format: functional, organism-based. The procedure, abridged:
(§2)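 Serum NO, TNF-α, IL-1β and IL-6 measured in adjuvant-arthritic rats given intragastric dosing once daily, days 14–28 after immunization (test agent 40 or 80 mg/kg; aspirin 50 mg/kg), compared with untreated arthritic and normal rats. n=5 per group, mean±s.d.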

In data set [5] the test system is Rattus norvegicus. The data set can be described thus: Antiinflammatory activity in CFA-induced Sprague-Dawley rat model of arthritis assessed as reduction in TNF-alpha level in serum at 50 mg/kg, ig administered daily for 28 days starting from 14 days post-immunization. It counts as functional, organism-based. The procedure, abridged:
as §2

The test system of data set [6] is Rattus norvegicus. The data set can be described thus: Antiinflammatory activity in CFA-induced Sprague-Dawley rat model of arthritis assessed as reduction in IL-1beta level in serum at 50 mg/kg, ig administered daily for 28 days starting from 14 days post-immunization. It counts as functional, organism-based. The method, boiled down: as §2
Data set [7] concerns Rattus norvegicus. The data set can be described thus: Antiinflammatory activity in CFA-induced Sprague-Dawley rat model of arthritis assessed as reduction in IL-6 level in serum at 50 mg/kg, ig administered daily for 28 days starting from 14 days post-immunization. It counts as functional, organism-based. The procedure, abridged: as §2
Data set [8] concerns Rattus norvegicus. Description: Antiarthritic activity in CFA-induced Sprague-Dawley rat arthritic model assessed as inhibition of hind paw swelling at 50 mg/kg, ig administered daily for 28 days starting from 14 days post-immunization and measured on day 30. Format: functional, organism-based. The procedure, abridged: (§3)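 Rat adjuvant-induced arthritis. Test agent given intragastrically once daily from day 14 to 28 after adjuvant immunization (40 or 80 mg/kg). Aspirin 50 mg/kg intragastric was the positive control. Hind paw swelling and arthritis index measured every 3 days, with body weight tracked; day 30 also reported. n=5 per group, mean±s.d., Tukey's test.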

Data set [9] relates to RAW264.7. Description: Antiinflammatory activity in mouse RAW264.7 cells assessed as inhibition of LPS-induced NO production at 10 uM preincubated for 1 hr followed by LPS addition and measured after 24 hrs by Griess reagent-based assay relative to control. Format: functional. The procedure, abridged:
(§4)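 RAW 264.7 cells pretreated with compound for 1 h, then LPS 1 µg/mL for 24 h. Single-point inhibition at 10 µM. IC50 by regression of inhibition over several concentrations. At least three independent experiments.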

Data set [10] addresses T1, Nitric oxide synthase, inducible (Mus musculus, UniProt P29477).
T1 sequence (P29477 whole entry): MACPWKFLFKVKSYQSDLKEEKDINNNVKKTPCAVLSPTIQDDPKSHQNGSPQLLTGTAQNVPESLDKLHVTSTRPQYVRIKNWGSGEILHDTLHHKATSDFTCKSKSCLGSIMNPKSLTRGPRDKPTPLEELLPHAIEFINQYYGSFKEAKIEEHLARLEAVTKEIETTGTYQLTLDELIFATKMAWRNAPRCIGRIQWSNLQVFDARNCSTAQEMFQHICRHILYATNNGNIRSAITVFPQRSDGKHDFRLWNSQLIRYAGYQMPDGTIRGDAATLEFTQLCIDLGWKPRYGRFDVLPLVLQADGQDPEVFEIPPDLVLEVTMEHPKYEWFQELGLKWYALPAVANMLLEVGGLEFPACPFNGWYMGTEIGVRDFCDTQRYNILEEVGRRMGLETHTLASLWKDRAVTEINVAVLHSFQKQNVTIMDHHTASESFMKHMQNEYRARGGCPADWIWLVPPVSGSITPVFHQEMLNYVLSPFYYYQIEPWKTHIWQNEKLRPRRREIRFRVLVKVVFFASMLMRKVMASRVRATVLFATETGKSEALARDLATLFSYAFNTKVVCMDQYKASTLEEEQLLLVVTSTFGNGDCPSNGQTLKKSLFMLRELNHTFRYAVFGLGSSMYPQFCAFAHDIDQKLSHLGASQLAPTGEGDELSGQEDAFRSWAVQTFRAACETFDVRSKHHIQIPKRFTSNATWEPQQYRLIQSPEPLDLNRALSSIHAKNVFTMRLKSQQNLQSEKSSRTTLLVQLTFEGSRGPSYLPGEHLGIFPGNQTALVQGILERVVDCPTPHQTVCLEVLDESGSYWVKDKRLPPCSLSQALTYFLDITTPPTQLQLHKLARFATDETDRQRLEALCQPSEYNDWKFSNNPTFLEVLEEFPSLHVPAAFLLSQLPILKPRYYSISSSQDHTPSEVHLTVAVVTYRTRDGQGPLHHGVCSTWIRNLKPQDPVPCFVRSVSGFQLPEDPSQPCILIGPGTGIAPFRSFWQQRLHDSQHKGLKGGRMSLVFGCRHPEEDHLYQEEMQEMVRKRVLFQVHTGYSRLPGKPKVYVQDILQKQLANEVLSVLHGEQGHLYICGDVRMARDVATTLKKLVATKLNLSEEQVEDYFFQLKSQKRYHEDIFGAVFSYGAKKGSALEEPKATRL
The data set can be described thus: Inhibition of iNOS in LPS-stimulated mouse RAW 264.7 cells preincubated for 1 hr followed by LPS-stimulation and measured after 6 hrs by fluorescence based assay. To be noted: read-out: IC50. The method, boiled down: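 Inhibition calculated relative to LPS-stimulated and unstimulated controls. IC50 obtained by regression of inhibition rates at several concentrations. Indomethacin served as positive control.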

Data set [11] deals with RAW264.7. The data set can be described thus: Antiinflammatory activity in mouse RAW264.7 cells assessed as inhibition of LPS-induced NO production preincubated for 1 hr followed by LPS addition and measured after 24 hrs by Griess reagent-based assay. It counts as functional, cell-based. The note with it: Mus musculus, RAW264.7; read-out: IC50. The method, boiled down:
as §4

Data set [12] deals with RAW264.7. Description: Cytotoxicity against mouse RAW264.7 cells assessed as reduction in cell viability. Format: cell-based.
Data set [13] concerns RAW264.7. Description: Cytotoxicity against LPS-induced mouse RAW264.7 cells assessed as reduction in cell viability. Format: cell-based.
The target in data set [14] is T2, Nitric oxide synthase, inducible (Mus musculus) (UniProt P29477).
T2 sequence (whole entry): T1 sequence (P29477 whole entry)
Description: Potency index, ratio of indomethacin IC50 to compound IC50 for inhibition of iNOS in LPS-stimulated mouse RAW264.7 cells. Format: cell-based.

For data set [15], the system named is RAW264.7. The data set can be described thus: Inhibition of iNOS expression in LPS-induced mouse RAW264.7 cells at 1 to 4 uM preincubated for 1 hr followed by LPS-stimulation by Western blot analysis. It counts as functional, cell-based. The procedure, abridged: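 RAW 264.7 cells pretreated with the indicated compound concentrations for 1 h, then LPS 1 µg/mL for 24 h. iNOS protein assessed by Western blot on 8% SDS-PAGE, with β-actin as loading control. At least three independent experiments, each in duplicate.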
(In general: A western blot detects proteins with antibodies after separation by electrophoresis.)

Data set [16] deals with T2, Nitric oxide synthase, inducible (Mus musculus). Description: Inhibition of iNOS dimerization in LPS-induced mouse RAW264.7 cells at 1 to 4 uM preincubated for 1 hr followed by LPS-stimulation and measured after 24 hrs by immunoblot analysis. It counts as cell-based.
Data set [17] concerns Rattus norvegicus. The data set can be described thus: Antiarthritic activity in CFA-induced Sprague-Dawley rat arthritic model assessed as inhibition of hind paw swelling at 40 mg/kg, ig administered daily for 28 days starting from 14 days post-immunization and measured on day 30. It counts as functional, organism-based. The procedure, abridged: as §3
The nature of data set [18]: Toxicity in Sprague-Dawley rat model of CFA-induced arthritis assessed as reduction in body weight loss at 40 to 80 mg/kg, ig administered daily for 28 days starting from 14 days post-immunization and measured on day 30. To be noted: in vivo, po. Format: organism-based. The procedure, abridged: as §3
For data set [19], the system named is Rattus norvegicus. Description: Antiarthritic activity in Sprague-Dawley rat model of arthritis assessed as decrease in CFA-induced synovial hyperplasia at 40 and 80 mg/kg, ig administered daily for 28 days starting from 14 days post-immunization and measured every 3 days by H and E staining based histopathological analysis. It counts as functional, organism-based. The method, boiled down:
as §1

For data set [20], the system named is Rattus norvegicus. The data set can be described thus: Antiarthritic activity in Sprague-Dawley rat model of arthritis assessed as inhibition of CFA-induced inflammatory cell infiltration at 40 and 80 mg/kg, ig administered daily for 28 days starting from 14 days post-immunization and measured every 3 days by H and E staining based histopathological analysis. It counts as functional, organism-based. The procedure, abridged: as §1

In data set [21] the test system is Rattus norvegicus. The data set can be described thus: Antiarthritic activity in Sprague-Dawley rat model of arthritis assessed as inhibition of CFA-induced cartilage destruction at 80 mg/kg, ig administered daily for 28 days starting from 14 days post-immunization and measured every 3 days by H and E staining based histopathological analysis. It counts as functional, organism-based. The procedure, abridged:
as §1

In data set [22] the test system is Rattus norvegicus. Description: Antiinflammatory activity in ig dosed CFA-induced Sprague-Dawley rat model of arthritis assessed as reduction in NO level in serum administered daily for 28 days starting from 14 days post-immunization. Format: functional, organism-based. The procedure, abridged:
as §2

For data set [23], the system named is Rattus norvegicus. The data set can be described thus: Antiinflammatory activity in ig dosed CFA-induced Sprague-Dawley rat model of arthritis assessed as reduction in TNF-alpha level in serum administered daily for 28 days starting from 14 days post-immunization. Format: functional, organism-based. The procedure, abridged: as §2
The subject of data set [24] is Rattus norvegicus. The data set can be described thus: Antiinflammatory activity in ig dosed CFA-induced Sprague-Dawley rat model of arthritis assessed as reduction in IL-1beta level in serum administered daily for 28 days starting from 14 days post-immunization. Format: functional, organism-based. The method, boiled down:
as §2

For data set [25], the system named is Rattus norvegicus. Description: Antiinflammatory activity in ig dosed CFA-induced Sprague-Dawley rat model of arthritis assessed as reduction in IL-6 level in serum administered daily for 28 days starting from 14 days post-immunization. Format: functional, organism-based. The procedure, abridged:
as §2

For the molecule `CC(=O)Oc1ccccc1C(=O)O`, the result in the data set with Rattus norvegicus [1], in the data set on Rattus norvegicus [2], with Rattus norvegicus [3], with Rattus norvegicus [4], in the data set on Rattus norvegicus [5] and in the data set with Rattus norvegicus [6] was Active. For the same molecule, the result with Rattus norvegicus [7] and in the data set on Rattus norvegicus [8] was Active.
`CCCc1nn(C)c2c(NC(C)C)nc(/C=C/c3cc(OC)c(OC)c(OC)c3)nc12`: the inhibition at 10 µM with RAW264.7 [9] was 90.4%. Moreover, the IC50 was 1.12 µM in data set [10], 3.17 µM with RAW264.7 [11], greater than 50 µM with RAW264.7 [12] and greater than 50 µM in the data set on RAW264.7 [13]. The Ratio IC50 in data set [14] was determined as 22. The inhibition entry in the data set with RAW264.7 [15] is “inactive”. For the same molecule, the inhibition entry (in [16]; in the data set with Rattus norvegicus [17]) was “Active” throughout. The Activity entry in [18] was “Non-Toxic”; with Rattus norvegicus [22] it was “Dose-dependent effect”; in the data set on Rattus norvegicus [23], “Dose-dependent effect”; in the data set on Rattus norvegicus [24], “Dose-dependent effect”; with Rattus norvegicus [25] it was “Dose-dependent effect”. The outcome in the data set with Rattus norvegicus [19], with Rattus norvegicus [20] and in the data set with Rattus norvegicus [21] was Active.

What is called inhibition is the drop in the measured response relative to a control, in per cent. As usually defined, the IC50 is the midpoint of a concentration-inhibition curve.
